Assay outcomes deposited in PubChem by several laboratories.
Most compounds without a hit are left out; they make up all but 4% or so of the library.
CHOP UPR activ = activators of apoptotic arm of unfolded protein response (CHOP). CHO-CHOP luciferase reporter, UPR activation, luminescence; percent of tunicamycin response over DMSO baseline. AID 449763. activation, % at 10 µM. 0.34% of 330,000 active;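 active means at 10 µM dose, activation of 40% or more, normalized to positive control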
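Assay system: CHO cells with stable CHOP pathway luciferase reporter; Buffer or medium: F12 plus 10% serum; Times: 16-18 h cell attachment, then 6 h compound exposure, 37 °C; Signal: luciferase luminescence; Read-out basis: percent activation relative to tunicamycin control; Control set: tunicamycin high control, DMSO low control.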
Exocytosis inh = blocks lytic granule exocytosis. inhibition, % at 10 µM. AID 651702. TALL-104 LAMP-1 surface exposure, flow cytometry; cells stimulated with thapsigargin and PMA. 0.66% of 360,000 active;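 active means inhibition above about 55%, limit read from the data; inconclusive means no clear call, values can overlap the other calls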
ABHD5-PLIN5 inh = ABHD5-PLIN5 protein interaction inhibition | Q00G26+Q8WTS1 | Split G. princeps luciferase complementation, luminescence, 4 h | inhibition, % at 4 µM | 0.78% of 360,000 active | AID 602281;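 active means inhibition above the mean inhibition across every tested compound plus 3 SD, cut at about 22% in these data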
Target sequence (Q00G26 whole entry, looked up): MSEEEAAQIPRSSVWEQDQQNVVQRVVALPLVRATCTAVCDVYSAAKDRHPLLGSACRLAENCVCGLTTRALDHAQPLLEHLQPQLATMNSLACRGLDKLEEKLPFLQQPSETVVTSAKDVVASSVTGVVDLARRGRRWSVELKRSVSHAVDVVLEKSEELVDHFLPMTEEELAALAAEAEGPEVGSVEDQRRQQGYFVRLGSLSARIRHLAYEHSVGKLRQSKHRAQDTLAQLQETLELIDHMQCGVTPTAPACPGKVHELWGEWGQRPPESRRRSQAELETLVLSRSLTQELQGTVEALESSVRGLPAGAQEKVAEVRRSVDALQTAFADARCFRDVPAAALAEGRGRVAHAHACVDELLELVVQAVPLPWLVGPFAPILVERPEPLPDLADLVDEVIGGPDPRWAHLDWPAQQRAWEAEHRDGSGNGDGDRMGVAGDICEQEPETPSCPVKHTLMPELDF
Target sequence (Q8WTS1 whole entry, looked up): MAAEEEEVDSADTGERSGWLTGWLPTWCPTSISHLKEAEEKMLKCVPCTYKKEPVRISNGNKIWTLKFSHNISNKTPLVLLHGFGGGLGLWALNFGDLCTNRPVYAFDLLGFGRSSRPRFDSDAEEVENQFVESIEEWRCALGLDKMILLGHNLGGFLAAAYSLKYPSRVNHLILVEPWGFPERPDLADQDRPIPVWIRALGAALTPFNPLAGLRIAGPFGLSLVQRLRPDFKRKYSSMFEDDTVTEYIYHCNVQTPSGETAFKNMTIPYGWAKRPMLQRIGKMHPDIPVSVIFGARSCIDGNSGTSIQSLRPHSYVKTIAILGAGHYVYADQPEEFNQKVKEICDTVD
Mdm2 MdmX PPI = inhibitors of human Mdm2/MdmX interaction | O15151+Q00987 | SaOS-2 split-luciferase Mdm2/MdmX complementation, luminescence | inhibition, % at 8 µM | 3% of 330,000 active | AID 485346;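 active means inhibition of at least 50% at 8 µM in the primary screen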
UPR XBP1 act = adaptive UPR (XBP1) activation; CHO-XBP1 luciferase reporter, IRE1-XBP1 UPR activation, luminescence; percent of tunicamycin response, DMSO as zero; activation, % at 20 µM; 0.33% of 330,000 active; AID 463104;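 active means versus positive control, 20 µM dose yields 30% or more activation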
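Material: CHO-XBP1 cells stably carrying IRE1-XBP1-driven luciferase reporter / Amount: 1000 cells per well / Compound: 20 µM, 1% DMSO / Times: 6 h treatment, 37 °C / Detection: luciferase luminescence / Measure: % activation of reporter signal versus tunicamycin and DMSO controls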
Mdm2 MdmX conf = confirmation of human Mdm2/MdmX interaction inhibitors; shares compounds with Mdm2 MdmX PPI; Mdm2-MdmX binding, luminescent assay; inhibition, % at 8 µM; 55% of 10,000 active; in the data active means inhibition above about 40%
FLuc counter = full-length luciferase inhibition in Mdm2/MdmX counter-screen | inhibition, % at 8 µM | shares compounds with Mdm2 MdmX PPI | 77% of 6,200 active | SaOS-2 full-length luciferase counterscreen, luminescence;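 active means mean inhibition at 8 µM reaching about 37%, which flags the compound as non-specific, limit read from the data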;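 further: p53-null SaOS-2 cells with luciferase driven by a doxycycline-inducible promoter; compound on cells about two nights before reading with doxycycline added after day one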
Hits are given with their value; . = inactive; ? = inconclusive; / = not tested or not shown.

SMILES	CHOP UPR activ	Exocytosis inh	ABHD5-PLIN5 inh	Mdm2 MdmX PPI	UPR XBP1 act	Mdm2 MdmX conf	FLuc counter
O=C(NN=Cc1c(O)ccc2ccccc12)c1ccncc1	/	.	.	/	/	/	/
COc1ccccc1NC(=S)N(Cc1ccco1)Cc1cc2cc(C)c(C)cc2[nH]c1=O	.	.	.	59	.	54	56
Cc1ccccc1NC(=O)Cc1nc(COC(=O)c2cc(Cl)ccc2O)cs1	.	.	.	.	.	/	/
Cc1ccc(C(=O)COc2cc(O)c3c(=O)cc(-c4ccccc4)oc3c2)cc1	.	.	.	62	.	.	/
O=C(NCCc1ccccc1)c1ccc2c(c1)OCO2	.	.	.	66	.	57	52
O=C(NNC(=O)c1cc2cc3ccccc3nc2s1)c1ccc(F)cc1	.	.	.	.	.	/	/
Cc1cc(NC(=O)c2cccs2)cc(-c2nc3ncccc3o2)c1O	.	.	.	.	.	/	/
O=S(=O)(CCSc1ccccn1)c1nc2ccccc2s1	.	.	.	80	.	48	39
COc1cccc(CN(C)C(=O)c2cc(-c3ccc(OC)c(OC)c3)nc3ccccc23)c1	.	.	.	54.9	.	.	/
O=C(Nc1ccc2c(c1)OCO2)C1Cc2c(-c3cccnc3)ccnc2O1 (centres undefined)	/	.	.	/	/	/	/
Cc1ccc(S(=O)(=O)Nc2cccc(-c3ccc4nncn4n3)c2)cc1	.	.	.	63	.	78	66
O=C(Cn1cnc2c(OCc3ccccc3)ncnc21)N[C@H](CO)Cc1cc2ccccc2[nH]1	.	.	.	50.6	.	.	/
COCCCNC(=O)c1cccc2c(-c3ccc(OC)cc3C)coc12	/	.	.	/	/	/	/
COc1cccc(-c2nc(NCCN3CCOCC3)c3ccccc3n2)c1O	.	.	.	.	.	/	/
CCOc1cccc2sc(N(CCCN(C)C)C(=O)Cc3ccccc3)nc12	.	.	.	.	.	/	/
O=C(CCCCl)NC1=NN(c2ccccc2)C(=O)C1	/	.	.	/	/	/	/
CN(C)c1cccc(C(=O)OCC(=O)Nc2ccccc2Cl)c1	.	.	.	.	.	/	/
CC(C)NC(=O)N1Cc2cc(C(=O)NC3CCC3)nc(-c3cccc(-c4cncnc4)c3)c2[C@H]1CCO	/	.	.	/	/	/	/
COc1cc2[nH]c3c(N4CCN(c5ccccn5)CC4)ncnc3c2cc1OC	.	.	.	69	.	41	53
Cc1cc(NC(=O)c2cc([N+](=O)[O-])ccc2Cl)no1	.	.	.	.	.	/	/
CCN1C(=O)[C@H]2[C@@H](c3ccc(-c4ccc(Cl)c(Cl)c4)c(OC)c3)N[C@@](Cc3ccccc3)(C(=O)OC)[C@H]2C1=O	.	.	.	62	.	47	46
Brc1ccc2c(c1)OCCOCCOc1cc(Br)ccc1OCCOCCOCCO2	.	60	.	74	.	.	60
CN(C)CCCNC(=O)c1ccc(-c2cc(O)c3ncccc3c2)cc1	.	.	.	55	.	.	55
O=C(NCc1cccc(OC(F)(F)F)c1)c1cccc2c1C(=O)c1ccc(-c3ccc(F)cc3OCc3ccccc3)cc1S2(=O)=O	.	.	.	.	.	/	/
CCOC(=O)CN1C(=O)S/C(=C/c2ccc(N3CCCCC3)o2)C1=O	.	.	.	.	.	/	/
SMILES	CHOP UPR activ	Exocytosis inh	ABHD5-PLIN5 inh	Mdm2 MdmX PPI	UPR XBP1 act	Mdm2 MdmX conf	FLuc counter
COc1ccc(OCCN2CCC(C(=O)NC(c3ccc(OC)cc3)c3ccccn3)CC2)cc1 (centres undefined)	/	.	.	/	/	/	/
O=C(N/N=C/C(Br)=C/c1ccccc1)NC1CCCCC1	.	.	.	.	.	/	/
CC1=NN(c2ccccc2)C(=O)/C1=C\c1cn(CCC#N)nc1-c1ccc(Cl)cc1	.	.	.	.	.	/	/
Cc1ccc(S(=O)(=O)c2nc(S(C)(=O)=O)sc2N2CCCCC2C)cc1 (centres undefined)	.	.	.	57.3	.	41.4	39.8
COC(=O)[C@]1(C)N[C@H](c2ccc(-c3ccc(Cl)c(Cl)c3)c(OC)c2)[C@@H]2C(=O)N(C)C(=O)[C@@H]21	.	.	.	65	.	40	49
CC(C)N(c1ccccc1)c1ccc(NC(=O)[C@@H]2O[C@H](CO)[C@H](O)[C@H](O)[C@H]2O)cc1	/	.	.	/	/	/	/
CNC(=O)c1ccc(-c2sc3nc(N4CCOCC4)c4c(c3c2N)CC(C)(C)OC4)o1	.	.	.	61	.	.	/
O=C(NC1CCCc2c1cnn2-c1cc(F)cc(F)c1)c1cc[n+]([O-])cc1 (centres undefined)	.	.	.	.	.	/	/
CCOC(=O)C1Nc2c(F)cc(C)cc2C2c3ccccc3CC12 (centres undefined)	.	.	.	.	.	/	/
O=C1N[C@@H](Cc2c[nH]c3ccccc23)COC(=O)[C@@H](Cc2ccc(F)cc2)C/C=C\C[C@H]1CC(=O)N(CCO)Cc1ccccc1	.	.	.	51.4	.	.	/
Cc1cc(/C=C2/C(=O)NN(c3ccccc3)C2=O)c(C)n1-c1ccc(O)cc1	.	.	.	51.8	.	75.5	115.7
CCOc1cc(C(=O)Nc2cnccn2)cc(OCC)c1OCC	.	.	.	.	.	/	/
COc1ccc(-c2nnc(Nc3nc4c(OC)cccc4s3)o2)cc1	/	.	.	/	/	/	/
CCOC(=O)C(C(C)=O)c1c(Br)c(O)c(O)c2c(C(=O)c3ccc(C)cc3)coc12 (centres undefined)	.	.	.	64	.	60	47
CCOc1cc(NC(=O)c2ccccc2C)c(OCC)cc1NC(=O)C1=Cc2ccccc2OC1	.	.	.	62	.	.	/
O[C@@H]1CN(Cc2ccccc2Cl)CC[C@H]1N1CCOCC1	.	.	.	.	.	/	/
COc1ccc2cc(C(=O)/C=C/c3cc(OC)c(OC)c(OC)c3)ccc2c1	.	.	.	75	.	54	78
COc1ccc(N2CCN(C(=O)Cn3cnc4c(cnn4-c4ccc(C)cc4)c3=O)CC2)cc1	.	.	.	61	.	.	/
O=C1N[C@@H](Cc2ccccc2)C(=O)N2[C@H]3Nc4ccccc4[C@@]3([C@]34C[C@H]5C(=O)N[C@@H](Cc6ccccc6)C(=O)N5[C@H]3Nc3ccccc34)C[C@@H]12	.	/	/	52.8	.	.	/
Fc1c(F)c(F)c(/C=N/NC(=S)Nc2cccnc2)c(F)c1F	.	.	.	51.4	.	.	74.0
O=c1cc(CN2CCN(c3ccccc3F)CC2)c2cc(O)c(-c3ccccc3)cc2o1	.	.	.	.	.	/	/
Cn1cc(C(=O)c2ccc(Cl)cc2Cl)cc1C(=O)N/N=C(\N)COc1ccc(Cl)cc1	.	.	.	64	.	40	43
Cc1nc(OCC(C)C)c2sc3nc4c(cc3c2n1)COC(C)(C)C4	.	.	.	.	.	/	/
O=C(Nc1ccccc1)c1cccc(C(=O)Nc2ccccc2)n1	.	.	.	.	.	/	/
Cc1ccc(CNc2ccc(N3CCOCC3)cc2)cc1	.	.	.	.	.	/	/
CCOc1ccc(-n2c(=O)c3c4c(sc3n(CC(=O)NCc3ccco3)c2=O)CCC4)cc1	.	.	.	73	.	.	/
